Results taken from ChEMBL document CHEMBL3739379, “Anti-Candida activity and cytotoxicity of a large library of new N-substituted-1,3-thiazolidin-4-one derivatives” (Eur J Med Chem, 2016).
Values after ≈ are worked out from the molar mass of the structure shown.

Assays:
Type in all cases: functional
Staphylococcus aureus = experiment: Antibacterial activity against Staphylococcus aureus after 18 to 22 hrs by broth microdilution method
Procedure, shortened: (§1)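 Broth microdilution per NCCLS in Mueller-Hinton II broth; isolates subcultured for purity. Compounds dissolved in DMSO, serial dilutions 256 to 0.5 µg/mL; inoculum 10^5/mL. Controls: organism without compound, medium only. Incubation 18 to 22 h at 35 °C. MIC is the lowest concentration giving complete growth inhibition, read by unaided eye.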

Staphylococcus warneri = experiment: Antibacterial activity against Staphylococcus warneri after 18 to 22 hrs by broth microdilution method; procedure, shortened: as §1
Enterococcus faecalis = experiment: Antibacterial activity against […] faecalis after 18 to 22 hrs by broth microdilution method; procedure, shortened: as §1
[1] = test system: Staphylococcus haemolyticus; experiment: Antibacterial activity against Staphylococcus haemolyticus after 18 to 22 hrs by broth microdilution method; procedure, shortened: as §1
Escherichia coli = experiment: Antibacterial activity against Escherichia coli at after 18 to 22 hrs by broth microdilution method; procedure, shortened: as §1
Proteus mirabilis = experiment: Antibacterial activity against Proteus mirabilis after 18 to 22 hrs by broth microdilution method; procedure, shortened: as §1
Enterobacter sp. = experiment: Antibacterial activity against Enterobacter sp. after 18 to 22 hrs by broth microdilution method; procedure, shortened: as §1
Klebsiella oxytoca = experiment: Antibacterial activity against Klebsiella oxytoca after 18 to 22 hrs by broth microdilution method; procedure, shortened: as §1
Candida albicans = experiment: Antifungal activity against Candida albicans clinical isolate after 24 hrs by sabouraud dextrose broth based microdilution method
Procedure, shortened: (§2)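 Clinical isolates identified by conventional methods and subcultured for purity. Broth microdilution per NCCLS in Sabouraud dextrose broth; compounds dissolved in DMSO and serially diluted; inoculum 10^3/mL. Controls: fungi without compound, medium only. Incubated 24 h at 37 °C. MIC is the lowest concentration with complete growth inhibition by unaided eye. Values are geometric means over isolates per species.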

Nakaseomyces glabratus = experiment: Antifungal activity against Candida glabrata clinical isolate after 24 hrs by sabouraud dextrose broth based microdilution method; procedure, shortened: as §2
Candida tropicalis = experiment: Antifungal activity against Candida tropicalis clinical isolate after 24 hrs by sabouraud dextrose broth based microdilution method; procedure, shortened: as §2
Pichia kudriavzevii = experiment: Antifungal activity against Candida krusei clinical isolate after 24 hrs by sabouraud dextrose broth based microdilution method; procedure, shortened: as §2
Candida parapsilosis = experiment: Antifungal activity against Candida parapsilosis clinical isolate after 24 hrs by sabouraud dextrose broth based microdilution method; details: Lodderomyces parapsilosis; procedure, shortened: as §2
[Candida] sake = Antifungal activity against Candida sake clinical isolate after 24 hrs by sabouraud dextrose broth based microdilution method; details: Fermentozyma sake; procedure, shortened: as §2

Row | Structure (SMILES) | MIC (Staphylococcus aureus) [µg/mL] | MIC (Staphylococcus warneri) [µg/mL] | MIC (Enterococcus faecalis) [µg/mL] | MIC [1] [µg/mL] | MIC (Escherichia coli) [µg/mL] | MIC (Proteus mirabilis) [µg/mL] | MIC (Enterobacter sp.) [µg/mL] | MIC (Klebsiella oxytoca) [µg/mL] | MIC (Candida albicans) [µg/mL] | MIC (Nakaseomyces glabratus) [µg/mL] | MIC (Candida tropicalis) [µg/mL] | MIC (Pichia kudriavzevii) [µg/mL] | MIC (Candida parapsilosis) [µg/mL] | MIC ([Candida] sake) [µg/mL]
1 | CC(C)=N/N=C1\SCC(=O)N1Cc1cccc2ccccc12 | > 256 | > 256 | > 256 | > 256 | > 256 | > 256 | > 256 | > 256 | 4 (≈ 12.8 µM) | 4 (≈ 12.8 µM) | 2 (≈ 6.42 µM) | 2 (≈ 6.42 µM) | 2 (≈ 6.42 µM) | 2 (≈ 6.42 µM)
2 | O=C1c2ccccc2C(=O)N1CN1C(=O)CS/C1=N\N=C\c1ccco1 | > 256 | > 256 | > 256 | > 256 | > 256 | > 256 | > 256 | > 256 | 2 (≈ 5.43 µM) | 8 (≈ 21.7 µM) | 8 (≈ 21.7 µM) | 4 (≈ 10.9 µM) | 2 (≈ 5.43 µM) | 2 (≈ 5.43 µM)
3 | C/C(=N\N=C1/SCC(=O)N1CN1C(=O)c2ccccc2C1=O)c1ccco1 | > 256 | > 256 | > 256 | > 256 | > 256 | > 256 | > 256 | > 256 | 256 (≈ 669 µM) | 16 (≈ 41.8 µM) | 128 (≈ 335 µM) | 256 (≈ 669 µM) | 256 (≈ 669 µM) | 256 (≈ 669 µM)
4 | CC1CC/C(=N\N=C2/SCC(=O)N2CN2C(=O)c3ccccc3C2=O)C1 (configuration not stated) | > 256 | > 256 | > 256 | > 256 | > 256 | > 256 | > 256 | > 256 | 2 (≈ 5.4 µM) | 32 (≈ 86.4 µM) | 8 (≈ 21.6 µM) | 16 (≈ 43.2 µM) | 8 (≈ 21.6 µM) | 16 (≈ 43.2 µM)
5 | C=CCC/C(C)=N/N=C1\SCC(=O)N1Cc1cccc2ccccc12 | > 256 | > 256 | > 256 | > 256 | > 256 | > 256 | > 256 | > 256 | 2 (≈ 5.69 µM) | 2 (≈ 5.69 µM) | 8 (≈ 22.8 µM) | 2 (≈ 5.69 µM) | 2 (≈ 5.69 µM) | 2 (≈ 5.69 µM)
6 | CCCCCC/C(C)=N/N=C1\SCC(=O)N1CN1C(=O)c2ccccc2C1=O | > 256 | > 256 | > 256 | > 256 | > 256 | > 256 | > 256 | > 256 | 2 (≈ 4.99 µM) | 16 (≈ 39.9 µM) | 16 (≈ 39.9 µM) | 8 (≈ 20 µM) | 16 (≈ 39.9 µM) | 16 (≈ 39.9 µM)
7 | C=CCC/C(C)=N/N=C1\SCC(=O)N1CN1C(=O)c2ccccc2C1=O | > 256 | > 256 | > 256 | > 256 | > 256 | > 256 | > 256 | > 256 | 4 (≈ 10.8 µM) | 32 (≈ 86.4 µM) | 4 (≈ 10.8 µM) | 32 (≈ 86.4 µM) | 128 (≈ 346 µM) | 8 (≈ 21.6 µM)
8 | CCC(CC)=N/N=C1\SCC(=O)N1Cc1cccc2ccccc12 | > 256 | > 256 | > 256 | > 256 | > 256 | > 256 | > 256 | > 256 | 2 (≈ 5.89 µM) | 16 (≈ 47.1 µM) | 2 (≈ 5.89 µM) | 16 (≈ 47.1 µM) | 16 (≈ 47.1 µM) | 2 (≈ 5.89 µM)
9 | O=C1CS/C(=N\N=C2CCCCC2)N1Cc1ccc([N+](=O)[O-])cc1 | > 256 | > 256 | > 256 | > 256 | > 256 | > 256 | > 256 | > 256 | 8 (≈ 23.1 µM) | 32 (≈ 92.4 µM) | 8 (≈ 23.1 µM) | 16 (≈ 46.2 µM) | 8 (≈ 23.1 µM) | 16 (≈ 46.2 µM)
10 | O=C1CS/C(=N\N=C\c2cccnc2)N1Cc1cccc2ccccc12 | > 256 | > 256 | > 256 | > 256 | > 256 | > 256 | > 256 | > 256 | 4 (≈ 11.1 µM) | 8 (≈ 22.2 µM) | 8 (≈ 22.2 µM) | 32 (≈ 88.8 µM) | 32 (≈ 88.8 µM) | 32 (≈ 88.8 µM)
11 | O=C1CS/C(=N\N=C2CCCCCC2)N1Cc1cccc2ccccc12 | > 256 | > 256 | > 256 | > 256 | > 256 | > 256 | > 256 | > 256 | 8 (≈ 21.9 µM) | 16 (≈ 43.8 µM) | 8 (≈ 21.9 µM) | 4 (≈ 10.9 µM) | 4 (≈ 10.9 µM) | 4 (≈ 10.9 µM)
12 | CC1CCC/C1=N\N=C1/SCC(=O)N1Cc1ccc([N+](=O)[O-])cc1 (configuration not stated) | > 256 | > 256 | > 256 | > 256 | > 256 | > 256 | > 256 | > 256 | 4 (≈ 11.5 µM) | 16 (≈ 46.2 µM) | 2 (≈ 5.77 µM) | 2 (≈ 5.77 µM) | 8 (≈ 23.1 µM) | 2 (≈ 5.77 µM)
13 | C/C(=N\N=C1/SCC(=O)N1CN1C(=O)c2ccccc2C1=O)C1CCCCC1 | > 256 | > 256 | > 256 | > 256 | > 256 | > 256 | > 256 | > 256 | 256 (≈ 642 µM) | 16 (≈ 40.2 µM) | 256 (≈ 642 µM) | 16 (≈ 40.2 µM) | 16 (≈ 40.2 µM) | 16 (≈ 40.2 µM)
14 | C/C(=N\N=C1/SCC(=O)N1Cc1ccc([N+](=O)[O-])cc1)c1cccs1 | > 256 | > 256 | > 256 | > 256 | > 256 | > 256 | > 256 | > 256 | 8 (≈ 21.4 µM) | 2 (≈ 5.34 µM) | 4 (≈ 10.7 µM) | 2 (≈ 5.34 µM) | 2 (≈ 5.34 µM) | 8 (≈ 21.4 µM)
15 | CCCC/C(CC)=N/N=C1\SCC(=O)N1CN1C(=O)c2ccccc2C1=O | > 256 | > 256 | > 256 | > 256 | > 256 | > 256 | > 256 | > 256 | 4 (≈ 10.3 µM) | 16 (≈ 41.4 µM) | 2 (≈ 5.17 µM) | 32 (≈ 82.8 µM) | 8 (≈ 20.7 µM) | 2 (≈ 5.17 µM)
16 | O=C1c2ccccc2C(=O)N1CN1C(=O)CS/C1=N\N=C\c1cccnc1 | > 256 | > 256 | > 256 | > 256 | > 256 | > 256 | > 256 | > 256 | 256 (≈ 675 µM) | 8 (≈ 21.1 µM) | 16 (≈ 42.2 µM) | 8 (≈ 21.1 µM) | 16 (≈ 42.2 µM) | 32 (≈ 84.3 µM)
17 | C/C(=N\N=C1/SCC(=O)N1Cc1cccc2ccccc12)c1ccccc1 | > 256 | > 256 | > 256 | > 256 | > 256 | > 256 | > 256 | > 256 | 2 (≈ 5.36 µM) | 8 (≈ 21.4 µM) | 2 (≈ 5.36 µM) | 32 (≈ 85.7 µM) | 32 (≈ 85.7 µM) | 8 (≈ 21.4 µM)
18 | C/C(=N\N=C1/SCC(=O)N1CN1C(=O)c2ccccc2C1=O)c1ccccn1 | > 256 | > 256 | > 256 | > 256 | > 256 | > 256 | > 256 | > 256 | 2 (≈ 5.08 µM) | 32 (≈ 81.3 µM) | 2 (≈ 5.08 µM) | 32 (≈ 81.3 µM) | 4 (≈ 10.2 µM) | 4 (≈ 10.2 µM)
